Results from ChEMBL document CHEMBL1129598, “Design, synthesis, and in vitro evaluation of cyclic nitrones as free radical traps for the treatment of stroke” (J Med Chem, 1996).

Assays:
[1] = lipophilicity of the compound.; assay type: physicochemical; details: reversed-phase HPLC
How it was run: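 Lipophilicity was measured by reversed-phase HPLC as log k′_w. Samples at 0.5 mg/mL in MeOH were run on a C18 column (15 cm × 4.6 mm, 5 µm). Elution used 32–62% MeOH in pH 7.4 phosphate buffer, at three MeOH levels per compound.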

[2] = In vitro inhibition of oxidation of soybean phosphatidylcholine liposomes using lipid peroxidation assay.; assay type: functional, Glycine max
How it was run: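 Soybean phosphatidylcholine liposomes were oxidised with an Fe²⁺/Fe³⁺ mixture to start peroxidation, with test agent present, and oxidation products were then analysed. A reference cyclic nitrone was run as an internal standard in each experiment. Runs were rejected if its value deviated by more than 15% from its established value.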

CC1(C)Cc2ccccc2C=[N+]1[O-]
Log K'W [1]: 1.9
IC50 [2]: 1670 µM

CC(C)(C)/[N+]([O-])=C/c1ccccc1
IC50 [2]: 14300 µM

[O-][N+]1=Cc2ccccc2CCC12CCCCC2
Log K'W [1]: 2.99
IC50 [2]: 730 µM

CC1(C)c2cc(O)ccc2C=[N+]1[O-]
Log K'W [1]: 0.68
IC50 [2]: 810 µM

CC1(C)Cc2sccc2C=[N+]1[O-]
Log K'W [1]: 1.57
IC50 [2]: 1590 µM

[O-][N+]1=Cc2ccccc2CCC12CCOCC2
Log K'W [1]: 1.98
IC50 [2]: 310 µM

COc1ccc2c(c1)C(C)(C)[N+]([O-])=C2
Log K'W [1]: 1.75
IC50 [2]: 910 µM

CC1(C)Cc2ccoc2C=[N+]1[O-]
Log K'W [1]: 1.16
IC50 [2]: 1070 µM

CC1(C)Cc2c(ccc3ccccc23)C=[N+]1[O-]
Log K'W [1]: 2.67
IC50 [2]: 100 µM

CC1(C)Cc2ccsc2C=[N+]1[O-]
Log K'W [1]: 1.47
IC50 [2]: 1720 µM

COc1cccc2c1C=[N+]([O-])C2(C)C
Log K'W [1]: 1.98
IC50 [2]: 1090 µM

CC1(C)c2ccccc2C=[N+]1[O-]
Log K'W [1]: 1.61
IC50 [2]: 1360 µM

Cc1cc2c(c(C)c1O)CCC(C)(C)[N+]([O-])=C2
Log K'W [1]: 2.29
IC50 [2]: 22 µM

CC1(C)Cc2ccc3ccccc3c2C=[N+]1[O-]
Log K'W [1]: 2.69
IC50 [2]: 69 µM

[O-][N+]1=Cc2ccccc2CC12CCOCC2
Log K'W [1]: 1.65
IC50 [2]: 1240 µM

Cc1cc2c(c(C)c1O)CC(C)(C)[N+]([O-])=C2
Log K'W [1]: 1.82
IC50 [2]: 66 µM
